Columns and labels:
[1] = biological target: T1, Adenosine receptor A1 (Rattus norvegicus, UniProt P25099); assay: Displacement of [3H]CCPA from adenosine A1 receptor in rat brain cortical membranes after 90 mins by liquid scintillation counting method; assay type: cell membranes
T1 sequence (P25099 whole entry): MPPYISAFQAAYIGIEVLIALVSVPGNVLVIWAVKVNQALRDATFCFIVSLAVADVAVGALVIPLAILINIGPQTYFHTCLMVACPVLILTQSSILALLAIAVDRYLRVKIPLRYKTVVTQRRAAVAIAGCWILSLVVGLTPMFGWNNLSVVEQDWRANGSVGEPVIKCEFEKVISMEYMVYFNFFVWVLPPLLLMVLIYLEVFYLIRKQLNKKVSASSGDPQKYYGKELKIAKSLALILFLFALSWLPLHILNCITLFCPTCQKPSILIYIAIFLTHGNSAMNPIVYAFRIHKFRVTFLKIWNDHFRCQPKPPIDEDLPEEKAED
How it was run: (§1)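 [³H]CCPA (1 nM) used with rat brain cortical or human A1-CHO membranes, 90 min at rt. Membranes pre-incubated 10-15 min with ADA 0.12 IU/mL. Nonspecific binding defined with 10 µM CADO. Compounds dissolved in DMSO, 2.5 % final. Filtration on GF/B filters with ice-cold Tris-HCl washes, then scintillation counting. Curves used 6-7 concentrations spanning 3 log units. At least three experiments, in duplicate (human) or triplicate (rat).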

[2] = biological target: Adenosine receptor A2a (Rattus norvegicus, UniProt P30543); assay: Displacement of [3H]MSX-2 from adenosine A2A receptor in rat brain striatal membranes after 30 mins by liquid scintillation counting method; assay type: cell membranes, Striatum, Membrane
Adenosine receptor A2a (Rattus norvegicus, UniProt P30543), sequence (P30543 whole entry): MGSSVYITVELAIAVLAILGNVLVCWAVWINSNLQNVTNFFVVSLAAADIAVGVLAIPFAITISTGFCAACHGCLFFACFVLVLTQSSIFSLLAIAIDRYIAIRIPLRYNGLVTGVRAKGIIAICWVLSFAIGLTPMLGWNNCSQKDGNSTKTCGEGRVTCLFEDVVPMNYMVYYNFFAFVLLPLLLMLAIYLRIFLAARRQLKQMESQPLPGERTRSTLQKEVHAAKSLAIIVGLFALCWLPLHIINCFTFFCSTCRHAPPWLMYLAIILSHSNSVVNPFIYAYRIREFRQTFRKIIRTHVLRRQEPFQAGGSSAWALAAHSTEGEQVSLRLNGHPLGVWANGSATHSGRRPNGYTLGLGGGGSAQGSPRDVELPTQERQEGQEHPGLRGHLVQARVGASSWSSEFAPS
How it was run: (§2)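 [³H]MSX-2 (1 nM) used with rat striatal or human A2A-HEK membranes, 30 min at rt. Membranes pre-incubated 10-15 min with ADA 0.12 IU/mL. DMSO 2.5 % final. GF/B filtration, then scintillation counting. Curves used 6-7 concentrations over 3 log units. At least three experiments, in duplicate (human) or triplicate (rat).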

[3] = biological target: T2, Adenosine receptor A2b (Homo sapiens, UniProt P29275); assay: Displacement of [3H]PSB-603 from recombinant human adenosine A2B receptor expressed in CHO cell membranes after 75 mins by liquid scintillation counting method
T2 sequence (P29275 whole entry): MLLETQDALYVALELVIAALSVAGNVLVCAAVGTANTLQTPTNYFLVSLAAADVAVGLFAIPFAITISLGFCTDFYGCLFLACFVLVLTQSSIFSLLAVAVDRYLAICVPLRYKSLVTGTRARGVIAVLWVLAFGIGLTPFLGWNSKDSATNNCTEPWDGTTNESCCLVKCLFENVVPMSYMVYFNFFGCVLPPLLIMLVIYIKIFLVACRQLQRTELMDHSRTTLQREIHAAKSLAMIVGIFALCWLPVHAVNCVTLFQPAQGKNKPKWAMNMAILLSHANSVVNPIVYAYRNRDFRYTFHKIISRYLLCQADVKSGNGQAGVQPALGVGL
How it was run: (§3)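 [³H]PSB-603 (0.3 nM) used with CHO membranes expressing human, mouse or rat A2BAR, 75 min at rt. Membranes pre-incubated 10-15 min with ADA 0.12 IU/mL. Nonspecific binding defined with 10 µM DPCPX. DMSO 2.5 % final. Filtration on GF/B with ice-cold 50 mM Tris-HCl pH 7.4 containing 0.1 % BSA, then scintillation counting. Curves used 6-7 concentrations over 3 log units. At least three experiments.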

[4] = biological target: T3, Adenosine receptor A3 (Homo sapiens, UniProt P0DMS8); assay: Displacement of [3H]PSB-11 from recombinant human adenosine A3 receptor expressed in CHO cell membranes after 45 mins by liquid scintillation counting method
T3 sequence (P0DMS8 whole entry): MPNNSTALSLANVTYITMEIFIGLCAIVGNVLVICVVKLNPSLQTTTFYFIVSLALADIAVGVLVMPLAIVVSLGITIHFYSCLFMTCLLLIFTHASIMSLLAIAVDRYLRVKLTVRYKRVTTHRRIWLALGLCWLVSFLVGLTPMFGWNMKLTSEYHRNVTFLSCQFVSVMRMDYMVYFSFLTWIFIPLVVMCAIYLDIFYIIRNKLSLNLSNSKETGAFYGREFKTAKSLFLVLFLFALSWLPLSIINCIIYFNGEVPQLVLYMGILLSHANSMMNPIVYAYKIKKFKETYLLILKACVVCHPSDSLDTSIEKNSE
How it was run: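 Human A3-CHO membranes incubated with [³H]PSB-11 (1 nM) for 45 min at rt, after 10-15 min pre-incubation with ADA 0.12 IU/mL. Nonspecific binding defined with 100 µM R-PIA. DMSO 2.5 % final. GF/B filtration, then scintillation counting. Curves used 6-7 concentrations over 3 log units. At least three experiments in duplicate.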

[5] = Selectivity ratio of Ki for adenosine A2A receptor in rat brain striatal membranes to Ki for recombinant human adenosine A2B receptor expressed in CHO cell membranes; assay type: cell-based
[6] = biological target: T2, Adenosine receptor A2b; assay: Antagonist activity at recombinant human adenosine A2B receptor expressed in CHO cell membranes assessed as inhibition of NECA-induced cAMP accumulation preincubated for 1 hr followed by NECA induction measured after 5 mins in presence of [3H]cAMP and bovine cAMP-binding protein by liquid scintillation counting method; assay type: functional
How it was run: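 CHO cells stably expressing human A2BAR, pre-incubated with antagonist dilutions for 1 h at 37°C, then stimulated with NECA (10 µM final) for 5 min at 37°C. Reaction stopped with hot (90 °C) lysis solution (4 mM EDTA, 0.01 % Triton X100). cAMP quantified by radioactive competition with [³H]cAMP and bovine adrenal cAMP-binding protein. Response expressed as % of NECA response without antagonist. Means ± SEM, three independent experiments in duplicate.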

[7] = biological target: T2, Adenosine receptor A2b; assay: Displacement of PSB-12105 from recombinant human adenosine A2B receptor expressed in CHO cell membranes preincubated for 30 mins followed by PSB-12105 addition measured after 20 mins by flow cytometric method; assay type: cell-based
How it was run: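 Live CHO-hA2B cells were pre-treated with ADA (2 U/mL, 2 h, 37°C), detached with 5 mM EDTA, and resuspended in HBSS with 2 U/mL ADA at 2.5×10^5 cells/well in 96-well format. Antagonists pre-incubated 30 min at 37°C, then fluorescent ligand (100 nM) added for 20 min at 37°C. 3-5 independent experiments in duplicate.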

[8] = biological target: T4, Adenosine receptor A1 (Homo sapiens, UniProt P30542); assay: Displacement of [3H]CCPA from recombinant human adenosine A1 receptor expressed in CHO cell membranes after 90 mins by liquid scintillation counting method; how it was run: as §1
T4 sequence (P30542 whole entry): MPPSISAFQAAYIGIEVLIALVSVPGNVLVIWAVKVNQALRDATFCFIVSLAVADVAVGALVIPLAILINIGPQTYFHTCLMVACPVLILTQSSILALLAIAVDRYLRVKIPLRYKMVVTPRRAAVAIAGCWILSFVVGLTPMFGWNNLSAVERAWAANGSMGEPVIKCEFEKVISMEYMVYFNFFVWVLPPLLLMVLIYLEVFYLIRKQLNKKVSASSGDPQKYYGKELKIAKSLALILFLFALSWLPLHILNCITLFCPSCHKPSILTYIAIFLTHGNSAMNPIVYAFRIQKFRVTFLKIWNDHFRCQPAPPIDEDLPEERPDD

[9] = biological target: Adenosine receptor A2a (Homo sapiens, UniProt P29274); assay: Displacement of [3H]MSX-2 from recombinant human adenosine A2A receptor expressed in HEK cell membranes after 30 mins by liquid scintillation counting method
Adenosine receptor A2a (Homo sapiens, UniProt P29274), sequence (P29274 whole entry): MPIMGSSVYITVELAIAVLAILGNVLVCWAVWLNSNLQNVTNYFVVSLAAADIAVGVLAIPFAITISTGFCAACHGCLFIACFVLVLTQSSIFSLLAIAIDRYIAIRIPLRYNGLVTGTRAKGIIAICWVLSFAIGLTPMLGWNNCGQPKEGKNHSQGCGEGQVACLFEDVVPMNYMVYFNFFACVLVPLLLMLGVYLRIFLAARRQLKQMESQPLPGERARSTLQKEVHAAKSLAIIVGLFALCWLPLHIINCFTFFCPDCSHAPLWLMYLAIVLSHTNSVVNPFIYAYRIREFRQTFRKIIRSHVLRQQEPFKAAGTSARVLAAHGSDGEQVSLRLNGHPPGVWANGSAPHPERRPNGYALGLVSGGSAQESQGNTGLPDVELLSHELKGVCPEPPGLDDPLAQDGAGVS
How it was run: as §2, with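 “IU/mL. Nonspecific binding defined with 10 µM CGS15943.” for “IU/mL.”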

[10] = species on record: Homo sapiens; assay: Selectivity ratio of Ki for recombinant human adenosine A2A receptor expressed in HEK cell membranes to Ki for recombinant human adenosine A2B receptor expressed in CHO cell membranes; assay type: cell-based
[11] = species on record: Homo sapiens; assay: Selectivity ratio of Ki for recombinant human adenosine A3 receptor expressed in CHO cell membranes to Ki for recombinant human adenosine A2B receptor expressed in CHO cell membranes; assay type: cell-based
[12] = biological target: T1, Adenosine receptor A1; assay: Displacement of [3H]-ADAC from adenosine A1 receptor in rat cerebral cortex membranes after 120 mins by filter binding method; assay type: cell membranes, Membrane
[13] = biological target: T5, Adenosine receptor A2b (Mus musculus, UniProt Q60614); assay: Displacement of [3H]PSB-603 from recombinant mouse adenosine A2B receptor expressed in CHO cell membranes after 75 mins by liquid scintillation counting method; how it was run: as §3
T5 sequence (Q60614 whole entry): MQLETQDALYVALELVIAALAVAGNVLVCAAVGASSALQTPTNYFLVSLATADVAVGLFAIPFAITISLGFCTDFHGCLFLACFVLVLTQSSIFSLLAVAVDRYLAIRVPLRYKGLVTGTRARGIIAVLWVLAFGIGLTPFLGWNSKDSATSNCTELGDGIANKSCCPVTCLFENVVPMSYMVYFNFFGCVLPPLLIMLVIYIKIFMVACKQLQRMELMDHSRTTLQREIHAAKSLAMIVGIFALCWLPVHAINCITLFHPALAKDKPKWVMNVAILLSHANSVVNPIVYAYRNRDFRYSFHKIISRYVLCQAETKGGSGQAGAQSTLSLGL

[14] = biological target: T4, Adenosine receptor A1; assay: Displacement of [3H]DPCPX from recombinant human adenosine A1 receptor expressed in CHO cell membranes after 60 mins by scintillation counting method
[15] = biological target: T6, Adenosine receptor A1 (Homo sapiens) (UniProt P30542); assay: Antagonist activity at recombinant human adenosine A1 receptor expressed in CHO cell membranes assessed as inhibition of NECA-induced cAMP accumulation; assay type: functional, cell-based
T6 sequence (whole entry): T4 sequence (P30542 whole entry)

[16] = biological target: T1, Adenosine receptor A1; assay: Displacement of [3H]-CHA from adenosine A1 receptor in rat cortical membranes; assay type: cell membranes
[17] = biological target: T7, Adenosine receptor A3 (Rattus norvegicus, UniProt P28647); assay: Displacement of [3H]-(R)-PIA from adenosine A3 receptor in rat testis membranes; assay type: cell membranes, Membrane
T7 sequence (P28647 whole entry): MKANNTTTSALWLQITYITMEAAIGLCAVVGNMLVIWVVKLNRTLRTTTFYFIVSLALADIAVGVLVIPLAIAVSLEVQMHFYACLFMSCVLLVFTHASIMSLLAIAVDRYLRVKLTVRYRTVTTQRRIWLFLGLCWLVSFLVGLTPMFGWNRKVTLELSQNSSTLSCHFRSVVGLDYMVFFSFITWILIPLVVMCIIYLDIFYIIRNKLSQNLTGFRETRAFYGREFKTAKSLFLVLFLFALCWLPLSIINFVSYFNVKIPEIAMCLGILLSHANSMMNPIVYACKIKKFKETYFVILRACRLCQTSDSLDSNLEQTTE

[18] = biological target: Adenosine receptor A1 (Rattus norvegicus) (UniProt P25099); assay: Displacement of [3H]-CHA from adenosine A1 receptor in rat striatal membranes

Ki [1] [nM]	Ki [2] [nM]	Ki [3] [nM]	Ki [4] [nM]	Compound	Ratio Ki [5]	further results
29.6	498	3.3	1410	CCCn1c(=O)[nH]c2nc(-c3ccc(OCC(=O)NCCCCc4ccccc4)cc3)[nH]c2c1=O	> 150	
168	2150	11.6	904	CCCn1c(=O)[nH]c2nc(-c3ccc(OCC(=O)NCCCC4=C5C(C)=CC(C)=[N+]5[B-](F)(F)n5c(C)cc(C)c54)cc3)[nH]c2c1=O	> 150	
35.3	> 10000	27.9	2990	CCCn1c(=O)[nH]c2nc(-c3ccc(OCC(=O)NCCCc4ccccc4)cc3)[nH]c2c1=O	> 150	IC50 [6]: 174 nM
7.85	> 10000	7.45	> 10000	CCCn1c(=O)[nH]c2nc(-c3ccc(OCC(=O)NCCc4ccccc4)cc3)[nH]c2c1=O	> 150	IC50 [6]: 141 nM
27.2	> 10000	7	266	CCCn1c(=O)[nH]c2nc(-c3ccc(OCC(=O)NCc4ccccc4)cc3)[nH]c2c1=O	> 150	Ratio Ki [11]: 38; IC50 [6]: 135 nM

The next lines start with the compound.

Compound	Ki [1] [nM]	Ki [2] [nM]	Ki [3] [nM]	Ki [4] [nM]	Ratio Ki [5]	further results
CCCN1C(=O)N=C2N=C(c3ccc(S(=O)(=O)N4CCN(Cc5ccccc5)CC4)cc3)N=C2C1=O						IC50 [7]: 23.5 nM
CCCn1c(=O)[nH]c2nc(-c3ccc(OCC(=O)NCCCCCC4=C5C(C)=CC(C)=[N+]5[B-](F)(F)n5c(C)cc(C)c54)cc3)[nH]c2c1=O	77.9	477	5.9	4550	81	Ki [8]: 714 nM; Ki [9]: 58.7 nM; Ratio Ki [10]: 9.9
CCCN1C(=O)N=C2N=C(c3ccc(S(=O)(=O)N4CCN(Cc5ccc(Cl)cc5)CC4)cc3)N=C2C1=O						IC50 [7]: 1.06 nM
CCCn1c(=O)[nH]c2nc(-c3ccc(OCC(=O)NCCCCCCCCCCC4=C5C(C)=CC(C)=[N+]5[B-](F)(F)n5c(C)cc(C)c54)cc3)[nH]c2c1=O	227	> 10000	7.82	≥ 10000	> 150	Ki [8]: > 10000 nM; Ki [9]: 1600 nM; Ratio Ki [10]: > 150
CCCn1c(=O)[nH]c2nc(-c3ccc(OCC(=O)NCCCCC4=C5C(C)=CC(C)=[N+]5[B-](F)(F)n5c(C)cc(C)c54)cc3)[nH]c2c1=O	178	1570	24.4	719	64	
O=C(Cc1ccc(NC(=O)Cc2ccc(Nc3ncnc4c3ncn4[C@@H]3O[C@H](CO)[C@@H](O)[C@H]3O)cc2)cc1)NCCNC(=S)Nc1ccc(-c2c3ccc(=O)cc-3oc3cc(O)ccc23)c(C(=O)O)c1						Ki [12]: 7.1 nM
Cn1c(=O)c2c(ncn2C)n(C)c1=O [CAFFEINE]						Ki [13]: 23000 nM
CCCn1c(=O)c2[nH]c(-c3ccc(OCC(=O)NCCNC(=O)CCCCCNC(=O)COc4ccc(/C=C/C5=[N+]6C(=Cc7ccc(-c8cccs8)n7[B-]6(F)F)C=C5)cc4)cc3)nc2n(CCC)c1=O						Kd [14]: 151 nM; Kb [15]: 209 nM
CCNC(=O)[C@H]1O[C@@H](n2cnc3c(NCCCCCCNS(=O)(=O)c4cccc5c(N(C)C)cccc45)ncnc32)[C@H](O)[C@@H]1O						Ki [16]: 27 nM; Ki [17]: 3600 nM; Ki [18]: 4600 nM
O=C(Cc1ccc(NC(=O)Cc2ccc(Nc3ncnc4c3ncn4[C@@H]3O[C@H](CO)[C@@H](O)[C@H]3O)cc2)cc1)NCCNc1ccc([N+](=O)[O-])c2nonc12						Ki [12]: 4.3 nM

From ChEMBL document CHEMBL4184319, “Fluorescent-Labeled Selective Adenosine A2B Receptor Antagonist Enables Competition Binding Assay by Flow Cytometry” (J Med Chem, 2018)
